Measurements reported in ChEMBL document CHEMBL4689842, “EUbOPEN Chemogenomics Library wave 1” (2021).
“And” between values parts separate entries of the source, which are not always exact repeats. Identical values can stand only once.

Test system: HEK-293T
Test: Multiplex assay against HEK293T;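 as to Population Tubulin-Different-Phenotype (%): share of the cells with healthy nuclei that show this phenotype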
Type: toxicity, cell-based
Settings: human
How it was run: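 With compound added, live cells were imaged on a CQ1 microscope at 37°C and 5% CO2; staining with Hoechst33342, BioTracker Green Microtubule Cytoskeleton Dye, MitoTracker Red and Annexin V Alexa Fluor 680 had been done at seeding. The CellPathfinder machine-learning gating scheme split cells into Hoechst high-intensity objects or normal cells, normal cells into healthy, pyknosed or fragmented nuclei, and pyknosed cells into mitotic or apoptotic. The tubulin, mitochondrial-mass and membrane-permeability phenotypes are per cents of healthy-nucleus cells.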

[1] = 12 h, 1 µM, compound concentration 1 uM, replicate 1
[2] = 12 h, 1 µM, compound concentration 1 uM, replicate 2
[3] = 24 h, 1 µM, compound concentration 1 uM, replicate 1
[4] = 24 h, 1 µM, compound concentration 1 uM, replicate 2
[5] = 12 h, 10 µM, compound concentration 10 uM, replicate 1
[6] = 12 h, 10 µM, compound concentration 10 uM, replicate 2
[7] = 24 h, 10 µM, compound concentration 10 uM, replicate 1
[8] = 24 h, 10 µM, compound concentration 10 uM, replicate 2

SMILES: CN1CCN(Cc2cc(NC(=O)c3ccc4c(c3)CN(c3ccccc3)CC4)cc(C(F)(F)F)c2)CC1
- Population Apoptotic (%) [1]: 37% and 18%
- Population Fragmented Nuclei (%) [1]: 18% and 16%
- Population Healthy Nuclei (%) [1]: 48% and 58%
- Population Hoechst High Intensity Objects (%) [1]: 35% and 18%
- Population Membrane Permeable-Phenotype (%) [1]: 16% and 8%
- Population Mitotic Cells (%) [1]: 62% and 81%
- Population Normal (%) [1]: 64% and 81%
- Population Pyknosed Nuclei (%) [1]: 32% and 24%
- Total Cell Count [1]: 601 and 582
- Population Apoptotic (%) [2]: 20% and 14%
- Population Fragmented Nuclei (%) [2]: 4% and 5%
- Population Healthy Nuclei (%) [2]: 80% and 87%
- Population Mitochondria Different-Phenotype (%) [2]: 36% and 15%
- Population Mitotic Cells (%) [2]: 79% and 85%
- Population Normal (%) [2]: 89% and 97%
- Population Pyknosed Nuclei (%) [2]: 15% and 6%
- Total Cell Count [2]: 1350 and 1353
- Population Apoptotic (%) [3]: 45% and 17%
- Population Fragmented Nuclei (%) [3]: 18% and 14%
- Population Healthy Nuclei (%) [3]: 63% and 71%
- Population Mitochondria Different-Phenotype (%) [3]: 35% and 12%
- Population Mitotic Cells (%) [3]: 54% and 82%
- Population Normal (%) [3]: 70% and 90%
- Population Pyknosed Nuclei (%) [3]: 18% and 14%
- Total Cell Count [3]: 559 and 631
- Population Apoptotic (%) [4]: 11%
- Population Fragmented Nuclei (%) [4]: 13% and 16%
- Population Healthy Nuclei (%) [4]: 78% and 81%
- Population Mitotic Cells (%) [4]: 88%
- Population Normal (%) [4]: 89% and 96%
- Total Cell Count [4]: 1856 and 2285

SMILES: CNC(=O)Nc1ccc2c(c1)[C@@]1(CC2)OC(=O)N(CC(=O)N(Cc2ccc(F)cc2)[C@@H](C)C(F)(F)F)C1=O [A-486]
- Population Apoptotic (%) [1]: 25%
- Population Fragmented Nuclei (%) [1]: 17%
- Population Healthy Nuclei (%) [1]: 47%
- Population Hoechst High Intensity Objects (%) [1]: 15%
- Population Membrane Permeable-Phenotype (%) [1]: 17%
- Population Mitochondria Different-Phenotype (%) [1]: 15%
- Population Mitotic Cells (%) [1]: 74%
- Population Normal (%) [1]: 84%
- Population Pyknosed Nuclei (%) [1]: 35%
- Population Tubulin-Different-Phenotype (%) [1]: 48%
- Total Cell Count [1]: 632
- Population Apoptotic (%) [2]: 12%
- Population Fragmented Nuclei (%) [2]: 4%
- Population Healthy Nuclei (%) [2]: 82%
- Population Hoechst High Intensity Objects (%) [2]: 2%
- Population Membrane Permeable-Phenotype (%) [2]: 29%
- Population Mitochondria Different-Phenotype (%) [2]: 21%
- Population Mitotic Cells (%) [2]: 87%
- Population Normal (%) [2]: 97%
- Population Pyknosed Nuclei (%) [2]: 13%
- Population Tubulin-Different-Phenotype (%) [2]: 88%
- Total Cell Count [2]: 1325
- Population Apoptotic (%) [5]: 14%
- Population Fragmented Nuclei (%) [5]: 20%
- Population Healthy Nuclei (%) [5]: 57%
- Population Hoechst High Intensity Objects (%) [5]: 17%
- Population Membrane Permeable-Phenotype (%) [5]: 7%
- Population Mitochondria Different-Phenotype (%) [5]: 6%
- Population Mitotic Cells (%) [5]: 85%
- Population Normal (%) [5]: 82%
- Population Pyknosed Nuclei (%) [5]: 22%
- Population Tubulin-Different-Phenotype (%) [5]: 4%
- Total Cell Count [5]: 510
- Population Apoptotic (%) [6]: 5%
- Population Fragmented Nuclei (%) [6]: 9%
- Population Healthy Nuclei (%) [6]: 85%
- Population Hoechst High Intensity Objects (%) [6]: 1%
- Population Membrane Permeable-Phenotype (%) [6]: 2%
- Population Mitochondria Different-Phenotype (%) [6]: 8%
- Population Mitotic Cells (%) [6]: 95%
- Population Normal (%) [6]: 98%
- Population Pyknosed Nuclei (%) [6]: 4%
- Population Tubulin-Different-Phenotype (%) [6]: 13%
- Total Cell Count [6]: 1787
- Population Apoptotic (%) [3]: 24%
- Population Fragmented Nuclei (%) [3]: 12%
- Population Healthy Nuclei (%) [3]: 73%
- Population Hoechst High Intensity Objects (%) [3]: 10%
- Population Membrane Permeable-Phenotype (%) [3]: 25%
- Population Mitochondria Different-Phenotype (%) [3]: 11%
- Population Mitotic Cells (%) [3]: 75%
- Population Normal (%) [3]: 89%
- Population Pyknosed Nuclei (%) [3]: 14%
- Population Tubulin-Different-Phenotype (%) [3]: 67%
- Total Cell Count [3]: 669
- Population Apoptotic (%) [4]: 6%
- Population Fragmented Nuclei (%) [4]: 14%
- Population Healthy Nuclei (%) [4]: 79%
- Population Hoechst High Intensity Objects (%) [4]: 3%
- Population Membrane Permeable-Phenotype (%) [4]: 36%
- Population Mitochondria Different-Phenotype (%) [4]: 10%
- Population Mitotic Cells (%) [4]: 93%
- Population Normal (%) [4]: 96%
- Population Pyknosed Nuclei (%) [4]: 5%
- Population Tubulin-Different-Phenotype (%) [4]: 89%
- Total Cell Count [4]: 1891
- Population Apoptotic (%) [7]: 33%
- Population Fragmented Nuclei (%) [7]: 15%
- Population Healthy Nuclei (%) [7]: 75%
- Population Hoechst High Intensity Objects (%) [7]: 9%
- Population Membrane Permeable-Phenotype (%) [7]: 8%
- Population Mitochondria Different-Phenotype (%) [7]: 4%
- Population Mitotic Cells (%) [7]: 66%
- Population Normal (%) [7]: 90%
- Population Pyknosed Nuclei (%) [7]: 9%
- Population Tubulin-Different-Phenotype (%) [7]: 10%
- Total Cell Count [7]: 551
- Population Apoptotic (%) [8]: 7%
- Population Fragmented Nuclei (%) [8]: 25%
- Population Healthy Nuclei (%) [8]: 72%
- Population Hoechst High Intensity Objects (%) [8]: 2%
- Population Membrane Permeable-Phenotype (%) [8]: 7%
- Population Mitochondria Different-Phenotype (%) [8]: 2%
- Population Mitotic Cells (%) [8]: 92%
- Population Normal (%) [8]: 97%
- Population Pyknosed Nuclei (%) [8]: 1%
- Population Tubulin-Different-Phenotype (%) [8]: 13%
- Total Cell Count [8]: 3041
